# Compound activity (PubChem BioAssay)
# This is a sample that favours compounds with a hit; in the whole collection about 4.1% have one here.
# hERG rescue: shields human hERG channel from block by proarrhythmic agents. Q12809. activation (rescue from dofetilide block), less the hit threshold, % at 10 µM. 310,000 tested, 0.51% active. AID 1511. CHO-hERG, FluxOR thallium flux, dofetilide IC70 present;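 active means activation above the mean of controls blocked by dofetilide plus 5 SD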;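 further: thallium influx through hERG after potassium depolarization seen as dye fluorescence rise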
# KCNQ1 pot: potentiators or activators of human KCNQ1 potassium channel. AID 2648. CHO-K1 KCNQ1, thallium flux FluxOR fluorescence; stronger effect = higher value. 310,000 tested, 0.35% active. B-score at 10 µM;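 active means fluorescence ratio B-score, a plate-corrected score, at least three library SD, with initial intensity B-score within 5 SD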
#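 Assay system: CHO-K1 cells stably expressing KCNQ1; Medium: assay buffer with matched DMSO; Also added: K+/Tl+ depolarizing stimulus; Dosing: single dose; Timing: dye 90 min, compound 20 min, room temperature; Measured by: kinetic FluxOR thallium fluorescence, 10-s 1-Hz baseline, 110-s post-stimulus read; Read-out: peak-minus-minimum fluorescence over initial fluorescence, negative-control normalized, B-scored.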
# KCNK9 inh: blocks the human KCNK9 two-pore domain potassium channel. Q9NPC2. HEK293 KCNK9, FluxOR thallium flux fluorescence; stronger effect = lower value. B-score at 10 µM. 310,000 tested, 1.2% active. AID 488922;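 active means ratio B-score over 3 SD below the library mean, with starting fluorescence within 5 SD of its mean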;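 further: negative B-score means less thallium flux so channel inhibition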
# KCNK3 block: human KCNK3 channel inhibition, primary screen; O14649; B-score at 10 µM; AID 602410; CHO-KCNK3 thallium flux, FluxOR fluorescence; stronger effect = lower value; 340,000 tested, 0.84% active;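 active means B-score under library mean minus 4 SD, starting fluorescence ratio at most library mean plus 5 SD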;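 further: more negative B-score means stronger inhibition of thallium flux through KCNK3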
# Cl transport mod: modulators of human KCC2 chloride dependent transport; Q9H2X9; KCC2 cells, thallium flux FluoZin-2 fluorescence; B-score of Tl+ flux slope (higher = more flux/activation; lower = inhibition) at 10 µM; 190,000 tested, 2.2% active;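 active means thallium flux slope and its plate-corrected score both differing from the plate sample mean at a set confidence after two filtering rounds, in either direction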;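 further: slope of fluorescence scaled to starting intensity during 10 to 20 s after thallium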
# KCNQ1 inh: inhibitors of human KCNQ1 potassium channel | B-score at 10 µM | 310,000 tested, 1.3% active | CHO-K1 KCNQ1, FluxOR thallium flux fluorescence; stronger effect = higher value | P51787;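 active means compounds whose thallium flux B-score, printed positive for inhibition, exceeds three library SD while starting fluorescence stays within three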;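 further: channel opened by potassium depolarization with thallium stimulus after 20 min compound exposure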
# Active calls of the source: *; i = inactive; x = no result given.
SMILES,hERG rescue,KCNQ1 pot,KCNK9 inh,KCNK3 block,Cl transport mod,KCNQ1 inh
Clc1ccc(Nc2ccc(Cl)nn2)cc1,5.9*,i,i,i,-1.7,i
Cc1[nH]n(-c2ccccc2)c(=O)c1/C=N/c1ccccn1,-8,i,i,i,18*,i
COc1cc(/C=C(/C#N)C(=O)NCc2ccccc2)cc(OC)c1OC,-8,i,i,i,x,i
COc1ccc(NC(=O)CSc2nnc(C3CC3)n2N)cc1,-7,i,i,i,x,i
CCOc1ccc(S(=O)(=O)N2CCN(C(=O)c3ccc(Cl)c(S(=O)(=O)N4CCOCC4)c3)CC2)cc1,x,x,x,i,x,x
S=C1CCSc2ccc(Cl)cc2N1,0,i,i,i,9.8*,i
CSC(=S)N/N=C/c1ccccc1,11*,35*,i,i,170*,i
COc1cccc(C(=O)CSc2nnc(-c3cc(OC)cc(OC)c3)o2)c1,6.2*,i,i,i,x,i
C=CCNC(=S)Nc1ccc(Cl)cc1,-9,i,i,i,0.9,i
CCOc1ccc(-c2nnc(-c3cccs3)o2)cc1OCC,-14,i,i,i,-0.89,i
COC(=O)c1c(NC(=S)NNC(=O)c2ccc(Cl)s2)sc(C(=O)N(C)C)c1C,-10,i,i,i,x,i
CCc1ccc(-c2cc(C)no2)cc1S(=O)(=O)N1CCN(c2ccccc2)CC1,-11,i,i,i,x,6*
CN(CCCCCCCCCCN(C)C(=O)Oc1cccc([N+](C)(C)C)c1)C(=O)Oc1cccc([N+](C)(C)C)c1,x,x,x,i,x,x
COc1ccc(-c2ccc(/C=N/NC(=O)c3cccnc3)o2)c([N+](=O)[O-])c1,16*,i,i,i,-2.5,i
CCn1c(-c2csc3ccccc23)n[nH]c1=S,-2,i,i,i,1,i
O=C(NCCCN1CCCC1=O)Nc1ccc(F)c(Cl)c1,-11,i,i,i,1.2,6*
CCCCOC1(c2ccccc2)NC(=S)NN=C1c1ccccc1 (stereo not given),-9,i,i,x,x,i
CCN1CCN(Cc2cc(=O)oc3cc4c(cc23)CCC4)CC1,-25,i,i,i,x,8*
COC(=O)c1c(NC(=O)COC(=O)c2ccc(Cl)cc2[N+](=O)[O-])sc2c1CCCCC2,-7,i,i,i,0.023,i
O=C(Cc1cccc2ccccc12)Nc1ccc(Br)cc1C(=O)O,-5,i,i,i,x,10*
CN1C(=O)/C(=C\c2cc(N=Nc3ccccc3)ccc2O)SC1=S,-7,i,i,i,-0.7,7*
COc1cc(/C=C2\SC(=S)NC2=O)ccc1OS(=O)(=O)c1ccccc1,-12,26*,i,x,80*,i
Cc1nc(SCC(=O)NCc2ccco2)c2c(C)c(C)sc2n1,-13,i,i,i,-0.71,i
O=[N+]([O-])c1cccc(/C=C/c2nc3ccc([N+](=O)[O-])cc3[nH]2)c1,-35,i,i,i,-0.81,9*
O=C(c1ccco1)N1CCN(C(=O)c2ccccc2OCc2ccc(Cl)cc2)CC1,-15,i,i,i,x,i
SMILES,hERG rescue,KCNQ1 pot,KCNK9 inh,KCNK3 block,Cl transport mod,KCNQ1 inh
O=C1CC(c2ccccc2)Sc2nc3ccccc3n21 (stereo not given),42*,i,i,i,-0.0046,i
CS(=O)(=O)c1ccc(C(=O)Nc2nc(-c3ccco3)c(-c3ccco3)s2)cc1,x,x,x,i,x,x
Cc1cc[n+](CC[n+]2ccc(C)cc2)cc1,-4,i,i,i,x,i
CC(=O)SCC(Cc1ccccc1)C(=O)NCC(=O)OCc1ccccc1 (stereo not given),-11,i,i,x,-4.2*,i
CC1(C)CC[C@]2(CO)[C@@H](O)C[C@]3(C)C(=CCC4[C@@]5(C)CC[C@H](O)C(C)(C)C5CC[C@]43C)[C@@H]2C1 (stereo not given in full),0,34*,i,x,x,i
CCOc1ccc(C(O)(c2ccccc2)C(CN2CCCC2)c2ccccc2)cc1 (stereo not given),-4,i,i,i,x,i
COc1ccc(/C=N/NC(=O)c2cc(-c3ccc(C)cc3C)nc3ccccc23)cc1COC(C)=O,-7,i,i,-8.8*,-0.4,i
O=C(Nc1ccccc1N1CCN(c2ccc(F)cc2)CC1)C1CCCCC1,-7,i,-6.7*,i,x,i
COc1c(OC)c(O)c2c(=O)c(O)c(-c3ccccc3)oc2c1OC,-4,i,i,i,52*,i
COc1cc(C(=O)Nc2cccc(NC(=O)c3cccs3)c2)cc(OC)c1OC,-19,i,i,i,x,i
CC1(C)CC(=O)CC(=NCC(=O)O)C1,4.7*,i,i,i,0.79,i
O=C(COC(=O)C1CC(O)CN1S(=O)(=O)c1ccc(Cl)cc1)c1ccccc1Cl (stereo not given),-3,i,i,i,-1.1,i
CCOc1ccccc1NC(=O)CCC(=O)Nc1ccccc1OCC,-5,i,i,i,0.16,i
C/C(=N\O)c1noc(C)c1C(=O)Nc1nccs1,-9,i,i,i,x,i
CC(=O)c1ccc2c3c(cc(C)c2c1)CCCC3,x,x,x,i,x,x
CC(C)Oc1ccc(C(=O)Nc2cccc3cccnc23)cc1,-4,i,-6.8*,i,-1.7,i
COCCn1nnnc1C(c1cccs1)N1CCN(c2cc(C)ccc2C)CC1 (stereo not given),-8,i,-8*,-9.2*,0.021,i
COc1ccc(C(=O)NNC(=S)NC(=O)c2ccc(F)cc2)cc1Br,-11,i,i,i,x,i
COc1ccc(-c2c3c([nH]c(=S)c2C#N)CCC3)cc1,x,x,x,i,5*,x
CCOC(=O)c1c(NC(=O)CSc2nc3ccccc3c(=O)n2-c2ccc(F)cc2)sc(C(C)=O)c1C,-18,i,i,i,-0.72,i
CCOC(=O)c1ccccc1NC(=O)CSc1nc2ccccc2c(=O)n1CCCN1CCOCC1,x,x,x,-11*,x,x
CCN1CCCC(OC(=O)c2cc(-c3ccccc3Cl)nc3ccccc23)C1 (stereo not given),-11,i,-6.7*,i,-1.1,i
Cc1ccc(CN(C(=O)c2csnn2)C(C(=O)NC2CCCC2)c2ccco2)cc1 (stereo not given),-11,i,i,i,x,i
Cc1ccccc1OCc1nc2ccccc2c(=O)n1/N=C/c1cn[nH]c1-c1ccccc1,-13,i,i,i,-1,i
